Compound activity as filed in PubChem BioAssay.
KCNQ1 inh = blocks the human KCNQ1 potassium channel. actives 1.3% (n = 310,000). CHO-K1 KCNQ1, FluxOR thallium flux fluorescence; active compounds read high. B-score at 10 µM;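 active means compounds whose thallium flux B-score, printed positive for inhibition, exceeds three library SD while starting fluorescence stays within three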;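 further: channel opened by potassium depolarization with thallium stimulus after 20 min compound exposure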
Kir21 block = inhibitors of mouse Kir2.1 inward-rectifier potassium channel | P35561 | HEK293-Kir2.1, FluxOR thallium flux fluorescence; active compounds read low | B-score at 10 µM | actives 0.85% (n = 310,000) | AID 1672;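 active means fluorescence ratio B-score at or below minus 3 SD of library scores, with starting-brightness B-score within 2 SD, cut at about -4.2 in these data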;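 further: channel flux triggered by added potassium and thallium sulfate stimulus; B-score of peak minus minimum fluorescence over baseline after thallium stimulus; more negative B-score means stronger Kir2.1 block with less thallium influx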
Target sequence (P35561 whole entry, looked up): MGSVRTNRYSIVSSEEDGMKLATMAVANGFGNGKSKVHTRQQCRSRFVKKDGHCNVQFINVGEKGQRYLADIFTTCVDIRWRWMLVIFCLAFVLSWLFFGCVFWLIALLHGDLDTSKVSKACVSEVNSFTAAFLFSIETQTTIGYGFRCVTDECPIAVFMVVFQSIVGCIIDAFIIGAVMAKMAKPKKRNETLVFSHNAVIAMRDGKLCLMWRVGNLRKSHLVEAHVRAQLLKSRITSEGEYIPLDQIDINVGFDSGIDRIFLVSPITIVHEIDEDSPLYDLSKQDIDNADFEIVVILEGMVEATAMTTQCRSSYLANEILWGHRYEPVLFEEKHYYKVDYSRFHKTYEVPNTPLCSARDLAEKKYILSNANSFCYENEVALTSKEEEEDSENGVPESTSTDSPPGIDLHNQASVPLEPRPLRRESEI
KCNK3 block = human KCNK3 channel inhibition, primary screen; actives 0.84% (n = 340,000); AID 602410; B-score at 10 µM; CHO-KCNK3 thallium flux, FluxOR fluorescence; active compounds read low; O14649;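 active means B-score under library mean minus 4 SD, starting fluorescence ratio at most library mean plus 5 SD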;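 further: more negative B-score means stronger inhibition of thallium flux through KCNK3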
KCNQ1 pot = potentiates or activates the human KCNQ1 potassium channel; B-score at 10 µM; actives 0.35% (n = 310,000); CHO-K1 KCNQ1, thallium flux FluxOR fluorescence; active compounds read high; P51787;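 active means fluorescence ratio B-score, a plate-corrected score, at least three library SD, with initial intensity B-score within 5 SD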
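assay system = KCNQ1-transfected CHO-K1 cells | medium = assay buffer with matched DMSO | probe or stimulus = depolarizing K+/Tl+ stimulus, K2SO4 and Tl2SO4 each 12.5 mM in 5x stock | dosing = single dose | incubation = dye 90 min, compound 20 min, room temperature | detection = kinetic FluxOR fluorescence, 10 s baseline plus 110 s post-stimulus | evaluation = ratio B score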
KCNK9 block = blocks the human KCNK9 two-pore domain potassium channel. actives 1.2% (n = 310,000). HEK293 KCNK9, FluxOR thallium flux fluorescence; active compounds read low. B-score at 10 µM. Q9NPC2. AID 488922;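 active means ratio B-score over 3 SD below the library mean, with starting fluorescence within 5 SD of its mean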;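 further: negative B-score means less thallium flux so channel inhibition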
hERG protect = shields human hERG channel from block by proarrhythmic agents | AID 1511 | activation (rescue from dofetilide block), less the hit threshold, % at 10 µM | CHO-hERG, FluxOR thallium flux, dofetilide IC70 present | Q12809 | actives 0.51% (n = 310,000);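 active means activation above the mean of controls blocked by dofetilide plus 5 SD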;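 further: thallium influx through hERG after potassium depolarization seen as dye fluorescence rise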
* hit, by the source's call. Hits are enriched below; roughly 3.8% of the tested compounds scored in any of these assays.

How did O=S(=O)(c1ccccc1)c1cnc(-c2cccnc2)nc1-c1ccccc1 do in these assays?
KCNQ1 inh: inactive; Kir21 block: 0.25; KCNK3 block: inactive; KCNQ1 pot: inactive; KCNK9 block: inactive; hERG protect: -3

What do the screens show for `Nc1sc(-c2ccccc2)n[n+]1Cc1cccc2cccnc12`?
KCNQ1 inh: inactive; Kir21 block: -7*; KCNK3 block: inactive; KCNQ1 pot: inactive; KCNK9 block: inactive; hERG protect: -20

How did COCCNC(=O)/C(C#N)=C/c1ccc(OC(=O)c2cccs2)c(OC)c1 do in these assays?
KCNQ1 inh: inactive; Kir21 block: -6*; KCNK3 block: inactive; KCNQ1 pot: inactive; KCNK9 block: inactive; hERG protect: -11

What do the screens show for `Cc1ccc(-c2nc(C#N)c(N3CCCCC3)o2)cc1`?
KCNQ1 inh: inactive; Kir21 block: 0.01; KCNK3 block: inactive; KCNQ1 pot: inactive; KCNK9 block: inactive; hERG protect: -3

What do the screens show for `CN(C)CCNc1ncnc2oc(-c3ccccc3)c(-c3ccccc3)c12`?
KCNQ1 inh: inactive; Kir21 block: -4.7*; KCNK3 block: inactive; KCNQ1 pot: inactive; KCNK9 block: inactive; hERG protect: -7

How did Cc1nc(C)n(CC(O)COc2ccc3ccccc3c2)n1 (stereo not drawn) do in these assays?
KCNQ1 inh: inactive; Kir21 block: 0.67; KCNK3 block: inactive; KCNQ1 pot: inactive; KCNK9 block: inactive; hERG protect: -15

How did CN(C)C1=NCCN1CCC1CCCC1 do in these assays?
KCNQ1 inh: inactive; Kir21 block: 2.4; KCNK3 block: inactive; KCNQ1 pot: inactive; KCNK9 block: inactive; hERG protect: -4

What do the screens show for `O=C1C(Cl)=C(NCc2cccnc2)C(=O)c2ccccc21`?
KCNQ1 inh: 9*; Kir21 block: -0.84; KCNK3 block: inactive; KCNQ1 pot: inactive; KCNK9 block: inactive; hERG protect: -17

Results for NC(=O)C1CCN(C(=O)c2ccc(NS(=O)(=O)c3ccc(Br)s3)cc2)CC1 ?
KCNK3 block: inactive

What do the screens show for `COc1ccc(CC(=O)NNC(=O)c2ccc(Br)o2)cc1`?
KCNQ1 inh: inactive; Kir21 block: -1.5; KCNK3 block: inactive; KCNQ1 pot: inactive; KCNK9 block: inactive; hERG protect: -6

How did O=S(=O)(Nc1ccc(-n2cccc2)cc1)c1ccc(Cl)cc1Cl do in these assays?
KCNQ1 inh: inactive; Kir21 block: 0.63; KCNK3 block: inactive; KCNQ1 pot: inactive; KCNK9 block: inactive; hERG protect: -8

Results for O=C(CN1CCCc2ccccc21)N/N=C/c1ccccc1 ?
KCNQ1 inh: inactive; Kir21 block: -1.4; KCNK3 block: inactive; KCNQ1 pot: inactive; KCNK9 block: inactive; hERG protect: -7

What do the screens show for `COc1ccc(CN(C(=O)CSc2nnc(-c3ccccc3C)o2)c2ccc(F)cc2)cc1`?
KCNQ1 inh: 6*; Kir21 block: 0.39; KCNK3 block: inactive; KCNQ1 pot: inactive; KCNK9 block: inactive; hERG protect: -15

How did O=C(Nc1cccnc1)Nc1cc(Cl)cc(Cl)c1 do in these assays?
KCNQ1 inh: inactive; Kir21 block: 0.6; KCNK3 block: inactive; KCNQ1 pot: inactive; KCNK9 block: inactive; hERG protect: -18

How did Cc1ccc(C(C)C)c(OCC(O)CN2CCc3ccccc3C2)c1 (stereo not drawn) do in these assays?
KCNQ1 inh: 6*; Kir21 block: -9.1*; KCNK3 block: inactive; KCNQ1 pot: inactive; KCNK9 block: inactive; hERG protect: -20

Results for CCCN1C(=O)SC(CC(=O)Nc2ccccc2)C1=O (stereo not drawn) ?
KCNQ1 inh: inactive; Kir21 block: -2.3; KCNK3 block: inactive; KCNQ1 pot: inactive; KCNK9 block: inactive; hERG protect: 8.6*

How did CC(C)CC(=O)NC(NC(=S)Nc1sc2c(c1C#N)CCCC2)C(Cl)(Cl)Cl (stereo not drawn) do in these assays?
KCNQ1 inh: inactive; Kir21 block: 2.6; KCNK3 block: inactive; KCNQ1 pot: inactive; KCNK9 block: -7.4*; hERG protect: -19

Results for Cc1cc(N2CCCCCC2)n2nc(C)c(-c3ccccc3)c2n1 ?
KCNQ1 inh: inactive; Kir21 block: 0.2; KCNK3 block: inactive; KCNQ1 pot: inactive; KCNK9 block: inactive; hERG protect: -3
